As a reminder, the inhibition in vivo is how much of the control response was suppressed.

The source made the active and inactive calls. The calls are words filed in the database; no cut-off is given here.

The test system of experiment [1] is Felis catus. As to the kind of experiment: Compound was tested for inhibitory effect reversed by haloperidol (100 ug/kg) at […] in anaesthetized cat; Yes. The class given is functional, organism-based. The method, boiled down: (§1)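 Cats anaesthetised with pentobarbital sodium (30 mg/kg, intrathorax); arterial pressure recorded from right femoral artery. Postganglionic cardioaccelerator nerve stimulated at 2 Hz, 5 ms pulses, supramaximal voltage, 20-30 s trains. After stable controls, compound given iv in doses spaced 0.48 log units; inhibition of stimulation-induced tachycardia measured. Haloperidol 100 μg iv at end, inhibition redetermined. ID50 by probit analysis.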

The subject of experiment [2] is Felis catus. As to the kind of experiment: Compound was tested for percentage increase in mean arterial blood pressure at 100 mg/kg in anaesthetized cat. The class given is functional, Artery. The method, boiled down: (§2)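 Pentobarbital sodium (30 mg/kg, intrathorax) anaesthetised cats; arterial pressure from right femoral artery via pressure transducer. Compound given iv, doses spaced 0.48 log units. Change in mean arterial pressure (increase, i.e. transient primary pressor phase, and decrease) and in resting heart rate expressed as % of resting control; resting pressure (mmHg) and heart rate (beats/min) also recorded.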

Experiment [3] relates to Felis catus. As to the kind of experiment: Compound was tested for percentage increase in mean arterial blood pressure at 300 mg/kg in anaesthetized cat. In kind it is functional, Artery. Summed up:
as §2

The test system of experiment [4] is Felis catus. As to the kind of experiment: Compound was tested for percentage increase in mean arterial blood pressure at 30 mg/kg in anaesthetized cat. The class given is functional, Artery. Summed up: as §2
Experiment [5] deals with Felis catus. As to the kind of experiment: Compound was tested for neuronal inhibition of postganglionic cardio accelerator nerve stimulation in anaesthetized cat at 2 Hz frequency at 100 mg/kg. In kind it is functional. The note with it: Heart. The method, boiled down: as §1
For experiment [6], the system named is Felis catus. As to the kind of experiment: Compound was tested for neuronal inhibition of postganglionic cardio accelerator nerve stimulation in anaesthetized cat at 2 Hz frequency at 300 mg/kg. The note with it: Heart. The class given is functional. Summed up:
as §1

Experiment [7] relates to Felis catus. As to the kind of experiment: Compound was tested for neuronal inhibition of postganglionic cardio accelerator nerve stimulation in anaesthetized cat at 2 Hz frequency at 30 mg/kg. The class given is functional. Particulars: Heart. The method, boiled down: as §1
Experiment [8] deals with Felis catus. As to the kind of experiment: Compound was tested for percentage decrease in mean arterial blood pressure at 300 mg/kg in anaesthetized cat. In kind it is functional, Artery. The method, boiled down:
as §2

Experiment [9] relates to Felis catus. As to the kind of experiment: Compound was tested for percentage decrease in mean arterial blood pressure at 30 mg/kg in anaesthetized cat. In kind it is functional, Artery. The method, boiled down: as §2
The test system of experiment [10] is Felis catus. As to the kind of experiment: Potency relative to apomorphine at […] in anaesthetized cat; 0.07-0.33. In kind it is functional.
In experiment [11] the test system is Felis catus. As to the kind of experiment: Compound was tested for percentage decrease in heart rate at […] in anaesthetized cat (resting heart rate (beats/min)). In kind it is functional. The method, boiled down: as §2
Experiment [12] has as its system Felis catus. As to the kind of experiment: Compound was tested for percentage decrease in heart rate at 300 mg/kg in anaesthetized cat. The class given is functional. The method, boiled down: as §2
Experiment [13] relates to Felis catus. As to the kind of experiment: Compound was tested for percentage decrease in heart rate at 30 mg/kg in anaesthetized cat. The class given is functional. The method, boiled down: as §2
Experiment [14] relates to Felis catus. As to the kind of experiment: Compound was tested for percentage decrease in mean arterial blood pressure at 100 mg/kg in anaesthetized cat (resting mean arterial pressure (mmHg)). The class given is functional, Artery. The method, boiled down:
as §2

Experiment [15] relates to Felis catus. As to the kind of experiment: Sympathetic neuronal inhibiting activity in anaesthetized cat 30 at mg/kg; 0.12-0.33. The class given is functional. Particulars: Sympathetic neuron, read-out: ID50 (the source's name). Summed up:
as §1

Experiment [16] deals with Felis catus. As to the kind of experiment: Potency relative to apomorphine at 30 mg/kg in anaesthetized cat. The class given is functional.
Experiment [17] concerns Felis catus. As to the kind of experiment: Compound was tested for percentage decrease in heart rate at 100 mg/kg in anaesthetized cat. In kind it is functional. Summed up:
as §2

The test system of experiment [18] is Felis catus. As to the kind of experiment: Compound was tested for percentage decrease in mean arterial blood pressure at 100 mg/kg in anaesthetized cat. In kind it is functional, Artery. The method, boiled down:
as §2

The subject of experiment [19] is Felis catus. As to the kind of experiment: Sympathetic neuronal inhibiting activity in anaesthetized cat at 30 mg/kg. The note with it: Sympathetic neuron, read-out: ID50 (the source's name). In kind it is functional. The method, boiled down: as §1
Experiment [20] relates to Felis catus. As to the kind of experiment: Compound was tested for inhibitory effect reversed by haloperidol (100 ug/kg) at 3 mg/kg in anaesthetized cat; yes. In kind it is functional, organism-based. More on the design: dose 3 mg/kg. The method, boiled down: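 Pentobarbital sodium (30 mg/kg) anaesthetised cats; arterial pressure recorded from the right femoral artery. Postganglionic cardioaccelerator nerve stimulated at 2 Hz with 5 ms pulses at supramaximal voltage, in 20-30 s trains. After stable controls, compound was given iv in doses spaced at 0.48 log intervals. Haloperidol (100 μg/kg iv) was then given and inhibition of nerve-evoked tachycardia redetermined.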

For experiment [21], the system named is Felis catus. As to the kind of experiment: Compound was tested for percentage increase in mean arterial blood pressure at 10 mg/kg in anaesthetized cat. In kind it is functional, Artery. The method, boiled down: as §2
Experiment [22] has as its system Felis catus. As to the kind of experiment: Compound was tested for percentage increase in mean arterial blood pressure at 3 mg/kg in anaesthetized cat. In kind it is functional, Artery. The method, boiled down:
as §2

The test system of experiment [23] is Felis catus. As to the kind of experiment: Compound was tested for neuronal inhibition of postganglionic cardio accelerator nerve stimulation in anaesthetized cat at 2 Hz frequency at 10 mg/kg. The class given is functional. Particulars: Heart. Summed up:
as §1

In experiment [24] the test system is Felis catus. As to the kind of experiment: Compound was tested for neuronal inhibition of postganglionic cardio accelerator nerve stimulation in anaesthetized cat at 2 Hz frequency at 3 mg/kg. The class given is functional. The note with it: Heart. The method, boiled down:
as §1

Experiment [25] has as its system Felis catus. As to the kind of experiment: Compound was tested for percentage decrease in mean arterial blood pressure at 3 mg/kg in anaesthetized cat. In kind it is functional, Artery. The method, boiled down:
as §2

In experiment [26] the test system is Felis catus. As to the kind of experiment: Potency relative to apomorphine at 3 mg/kg in anaesthetized cat. The class given is functional.
In experiment [27] the test system is Felis catus. As to the kind of experiment: Compound was tested for percentage decrease in heart rate at 10 mg/kg in anaesthetized cat. The class given is functional. Summed up: as §2
Experiment [28] concerns Felis catus. As to the kind of experiment: Compound was tested for percentage decrease in heart rate at 3 mg/kg in anaesthetized cat. The class given is functional. The method, boiled down: as §2
Experiment [29] relates to Felis catus. As to the kind of experiment: Compound was tested for percentage decrease in mean arterial blood pressure at 10 mg/kg in anaesthetized cat (resting mean arterial pressure (mmHg)). In kind it is functional, Artery. The method, boiled down:
as §2

The subject of experiment [30] is Felis catus. As to the kind of experiment: Sympathetic neuronal inhibiting activity in anaesthetized cat 3 at mg/kg. In kind it is functional. Particulars: Sympathetic neuron, read-out: ID50 (the source's name). Summed up:
as §1

Take `CNCCc1cccc2[nH]ccc12`: in the experiment with Felis catus [1], the Inhibitory effect result is “Yes”. The Increase is on record as 16% with Felis catus [2], 41% in the experiment with Felis catus [3] and 6% in the experiment on Felis catus [4]. Also, the inhibition in vivo at 100 mg/kg in the experiment on Felis catus [5] came to 60%. This molecule also had an inhibition in vivo at 300 mg/kg in the experiment with Felis catus [6] of 77%. Besides, in the experiment on Felis catus [7], the inhibition in vivo at 30 mg/kg was found to be 29%. Also, the Decrease stood at 10% in the experiment on Felis catus [8]; 11% in the experiment on Felis catus [9]; 12% in the experiment on Felis catus [11]; 10% in the experiment on Felis catus [12]; 7% with Felis catus [13]; 18% with Felis catus [14]. In addition, in the experiment with Felis catus [10], the Ratio was 0.14. The ED50 in the experiment on Felis catus [15] is 0.22 µmol/kg.
As to `CN1C[C@H](CC#N)C[C@@H]2c3cccc4[nH]c(Cl)c(c34)C[C@H]21` [LERGOTRILE], the Inhibitory effect entry with Felis catus [1] is “Yes”. In the experiment with Felis catus [5], at 100 mg/kg the inhibition in vivo was 57%. For the same molecule, 300 mg/kg produced 69% inhibition in vivo with Felis catus [6]. For the same molecule, 30 mg/kg produced 21% inhibition in vivo with Felis catus [7]. The Decrease is reported as 38% in the experiment on Felis catus [8]; 22% in the experiment with Felis catus [9]; 10% in the experiment on Felis catus [17]; 12% in the experiment on Felis catus [12]; 11% in the experiment on Felis catus [13]; 34% with Felis catus [18]. The Ratio with Felis catus [16] turned out to be 0.08. For the same molecule, the ED50 in the experiment with Felis catus [19] was found to be 0.27 µmol/kg.
With `CCCN1C[C@H](CSC)C[C@@H]2c3cccc4[nH]cc(c34)C[C@H]21` [PERGOLIDE], in the experiment on Felis catus [20], the Inhibitory effect result is “Active”. In addition, the Increase in the experiment with Felis catus [21] worked out at 15%; in the experiment with Felis catus [4], 52%; with Felis catus [22], 5%. In the experiment with Felis catus [23], this molecule came in with an inhibition in vivo at 10 mg/kg of 59%. Further, the inhibition in vivo at 30 mg/kg with Felis catus [7] worked out at 80%. In the experiment with Felis catus [24], this molecule registered an inhibition in vivo at 3 mg/kg of 23%. Further, the Decrease with Felis catus [9] stood at 6%; with Felis catus [25] it was 5%; in the experiment with Felis catus [27], 59%; in the experiment on Felis catus [13] it was 80%; in the experiment with Felis catus [28] it was 23%; in the experiment with Felis catus [29], 8%. The Ratio in the experiment on Felis catus [26] is given as 1.13. The ED50 with Felis catus [30] came out at 0.02 µmol/kg.

The values above are taken from ChEMBL document CHEMBL1121790, “Proposed dopaminergic pharmacophore of lergotrile, pergolide, and related ergot alkaloid derivatives” (1981).
